The text below walks through data of ChEMBL document CHEMBL2434890, “Design, synthesis and structure-activity relationship of novel quinoxaline derivatives as cancer chemopreventive agent by inhibition of tyrosine kinase receptor” (Eur J Med Chem, 2013).

Molecules are shown by their SMILES.

What all share (format): cell-based
The nature of series [1]: Inhibition of TRK in human MCF7 cells after 48 hrs by ELISA. In a few lines:
(§1)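 HepG2 or MCF-7 cells, kept in DMEM with 10% heat-inactivated FCS and penicillin, seeded at 0.50×10⁶ per flask and treated 48 h at 37 °C, 5% CO₂ with compound in DMSO (2.5–40 μg/ml). Cells were homogenized in saline. TRK level was measured by double-antibody sandwich ELISA (OD 450 nm) against a standard curve, in triplicate. IC50 = 50% reduction of TRK relative to untreated cells.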
On the technique in general: An ELISA detects its analyte on a solid surface through an enzyme-linked reagent.

Series [2] can be described thus: Inhibition of TRK in human HepG2 cells after 48 hrs by ELISA. In outline:
as §1

Series [3] deals with Raji. The series is described as follows: Inhibition of TPA-induced EBV early antigen activation infected in human Raji cells after 48 hrs by immunofluorescence method relative to control. Conditions: human gammaherpesvirus 4; call rule not given here.
The subject of series [4] is Raji. Briefly: Inhibition of TPA-induced EBV early antigen activation infected in human Raji cells assessed as antigen activity at 10 mol ratio/TPA after 48 hrs by immunofluorescence method relative to control. Set-up: scale not given: the % may be the effect or the level left. The following applies: human gammaherpesvirus 4.
Series [5] deals with Raji. The series is described as follows: Inhibition of TPA-induced EBV early antigen activation infected in human Raji cells assessed as antigen activity at 100 mol ratio/TPA after 48 hrs by immunofluorescence method relative to control. Also on record: scale not given: the % may be the effect or the level left. The following applies: human gammaherpesvirus 4.
Series [6] relates to Raji. Briefly: Inhibition of TPA-induced EBV early antigen activation infected in human Raji cells assessed as antigen activity at 500 mol ratio/TPA after 48 hrs by immunofluorescence method relative to control. Also on record: scale not given: the % may be the effect or the level left. Conditions: human gammaherpesvirus 4.
Series [7] is described as follows: Cytotoxicity against human Raji cells assessed as cell viability at 1000 mol ratio/TPA after 48 hrs by trypan blue staining method. Conditions: read-out: Activity. In outline: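 Raji cells were treated as in the EBV-EA assay: 48 h at 37 °C with 4 mM n-butyric acid, […] and compound in DMSO (ca. 0.7%), dosed by mol ratio to TPA. Viability of the treated cells was determined by trypan blue staining.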

The subject of series [8] is Raji. Briefly: Inhibition of TPA-induced EBV early antigen activation infected in human Raji cells assessed as antigen activity at 1000 mol ratio/TPA after 48 hrs by immunofluorescence method relative to control. Also on record: scale not given: the % may be the effect or the level left. Conditions: human gammaherpesvirus 4.

With `NNc1nc2ccccc2[nH]c1=O`, the IC50 in series [1] turned out to be 10.2 nM; in series [2] it was 9 nM. In addition, the inhibition entry in the series with Raji [3] was “Dose-dependent effect”. The Activity was determined as 100% with Raji [4], 78.1% with Raji [5], 46.5% in the series on Raji [6] and 14.9% in the series on Raji [8]. Besides, the viability at 48 h, 1000 mol ratio/TPA in series [7] is 60%.
On to `CC1(C)CC[C@]2(C(=O)O)CC[C@]3(C)C(=CC[C@@H]4[C@@]5(C)CC[C@H](O)C(C)(C)[C@@H]5CC[C@]43C)[C@@H]2C1` [OLEANOLIC_ACID], for which the Activity with Raji [4] stood at 100%; in the series with Raji [5], 80%; in the series on Raji [6], 30%; in the series on Raji [8], 12.7%. Moreover, in series [7], the viability at 48 h, 1000 mol ratio/TPA was determined as 70%.
For the molecule `COc1cccc2c1C(=O)c1c(O)c3c(c(O)c1C2=O)C[C@@](O)(C(=O)CO)C[C@@H]3O[C@H]1C[C@H](N)[C@H](O)[C@H](C)O1` [DOXORUBICIN], the IC50 amounted to 3.2 nM in series [1] and 2.5 nM in series [2].
On to `Oc1nc2ccccc2n2c(O)nnc12`, for which the IC50 is 30 nM in series [1] and 25 nM in series [2]. Moreover, the inhibition result in the series on Raji [3] was “Dose-dependent effect”. For the same molecule, the Activity in the series with Raji [4] was 100%; in the series with Raji [5] it was 79.1%; in the series on Raji [6], 47.2%; with Raji [8], 15.6%. For the same molecule, the viability at 48 h, 1000 mol ratio/TPA in series [7] was 60%.
Consider `O=C1CN2C(=NN1)C(=O)Nc1ccccc12`, for which, in the series on Raji [3], the inhibition entry was “Dose-dependent effect”. Further, the Activity in the series with Raji [4] turned out to be 100%; with Raji [5] it was 78%; in the series with Raji [6] it was 46.3%; with Raji [8], 13.6%. The viability at 48 h, 1000 mol ratio/TPA in series [7] was 60%.
As for `CN(C)c1ccc(/C=N/Nc2nc3ccccc3[nH]c2=O)cc1`, the values for the IC50 in series [1] and in series [2] were 11.8 nM and 9.8 nM, respectively. The inhibition entry in the series on Raji [3] was “Dose-dependent effect”. Moreover, the Activity in the series on Raji [4] stood at 100%; in the series on Raji [5], 71.7%; in the series with Raji [6], 42.2%; in the series on Raji [8], 13.9%. In series [7], the viability at 48 h, 1000 mol ratio/TPA came to 60%.
With `C=CCn1c(=O)c(N/N=C/c2ccc(N(C)C)cc2)nc2ccccc21`, the figures for the IC50 in series [1] and in series [2] were 2.9 nM and 2.65 nM, respectively. Also, the inhibition entry in the series with Raji [3] was “Dose-dependent effect”. In addition, the Activity in the series with Raji [4] turned out to be 100%; with Raji [5] it was 73.2%; with Raji [6], 41.6%; in the series on Raji [8], 10.1%. The viability at 48 h, 1000 mol ratio/TPA in series [7] was determined as 60%.
Regarding `O=C1Nc2ccccc2N2C(O)=CNN=C12`, in the series on Raji [3], the inhibition result was “Dose-dependent effect”. In addition, the Activity in the series with Raji [4] worked out at 100%; in the series on Raji [5], 77.6%; in the series with Raji [6], 46%; in the series on Raji [8], 13.2%. Besides, in series [7], the viability at 48 h, 1000 mol ratio/TPA is 60%.
On to `CN1C(=S)NNC12Nc1ccccc1NC2=O` (stereo not given), for which the inhibition entry in the series with Raji [3] is “Dose-dependent effect”. Besides, the Activity in the series with Raji [4] worked out at 100%; in the series with Raji [5], 84.6%; with Raji [6], 48.3%; in the series with Raji [8] it was 18.7%. Besides, the viability at 48 h, 1000 mol ratio/TPA in series [7] was found to be 60%.
For the molecule `O=C(c1ccccc1)N1C(=S)NNC12Nc1ccccc1NC2=O` (stereo not given), the IC50 result in series [1] and in series [2] was “Not Active” throughout. Moreover, the inhibition entry in the series on Raji [3] was “Dose-dependent effect”. Besides, the Activity with Raji [4] is 100%; in the series on Raji [5], 85.2%; in the series with Raji [6], 49.1%; in the series with Raji [8], 19.1%. In series [7], the viability at 48 h, 1000 mol ratio/TPA was found to be 60%.
For `Oc1nc2ccccc2nc1O`, the IC50 result in series [1] and in series [2] was “Not Active” in each case. Besides, the inhibition entry with Raji [3] was “Dose-dependent effect”. In addition, the Activity in the series on Raji [4] was 100%; with Raji [5], 78.5%; in the series with Raji [6], 46.8%; in the series with Raji [8], 14.2%. In addition, in series [7], the viability at 48 h, 1000 mol ratio/TPA turned out to be 60%.
Regarding `O=C1CCC(=O)N(c2nc3ccccc3[nH]c2=O)N1`, the inhibition result in the series with Raji [3] was “Dose-dependent effect”. Also, the Activity in the series with Raji [4] turned out to be 100%; with Raji [5] it was 82.8%; in the series with Raji [6], 47.7%; with Raji [8], 16.7%. In addition, the viability at 48 h, 1000 mol ratio/TPA in series [7] stood at 60%.
As for `N=c1c(O)nnc2c(=O)[nH]c3ccccc3n12`, the IC50 is 20.2 nM in series [1] and 18 nM in series [2]. Moreover, the inhibition entry in the series with Raji [3] is “Dose-dependent effect”. Besides, the Activity with Raji [4] worked out at 100%; in the series on Raji [5], 79%; with Raji [6] it was 47.1%; in the series on Raji [8], 15%. For the same molecule, the viability at 48 h, 1000 mol ratio/TPA in series [7] was found to be 60%.
For the molecule `CCOC(=O)Cn1c(=O)c(N/N=C/c2ccc(N(C)C)cc2)nc2ccccc21`, the 50% inhibitory concentration (IC50) in series [1] was 4.85 nM; in series [2], 4.5 nM. Further, in the series with Raji [3], the inhibition result is “Dose-dependent effect”. For the same molecule, the Activity worked out at 100% in the series with Raji [4], 78.6% with Raji [5], 47.6% in the series with Raji [6] and 12.7% in the series with Raji [8]. Moreover, the viability at 48 h, 1000 mol ratio/TPA in series [7] was determined as 60%.
Regarding `COc1cccc(OC)c1/C=N/Nc1nc2ccccc2[nH]c1=O`, the IC50 in series [1] came out at 8.75 nM; in series [2] it was 7.5 nM. Besides, in the series on Raji [3], the inhibition result is “Dose-dependent effect”. For the same molecule, the Activity stood at 100% with Raji [4], 81% in the series with Raji [5], 46.6% in the series on Raji [6] and 16.8% with Raji [8]. Further, in series [7], the viability at 48 h, 1000 mol ratio/TPA came to 60%.
Turning to `Oc1nc2ccccc2n2cnnc12`, the IC50 result in series [1] and in series [2] was “Not Active” throughout. The inhibition entry in the series with Raji [3] was “Dose-dependent effect”. The Activity in the series with Raji [4] is 100%; in the series with Raji [5] it was 84.2%; in the series on Raji [6] it was 48.2%; with Raji [8], 18.6%. For the same molecule, the viability at 48 h, 1000 mol ratio/TPA in series [7] worked out at 60%.
As to `CC(C)=NNc1nc2ccccc2[nH]c1=O`, the IC50 in series [1] turned out to be 17.2 nM; in series [2] it was 15 nM. The inhibition result in the series on Raji [3] is “Dose-dependent effect”. Moreover, the Activity in the series on Raji [4] was determined as 100%; with Raji [5], 77%; in the series on Raji [6] it was 45%; in the series with Raji [8] it was 13.2%. Also, the viability at 48 h, 1000 mol ratio/TPA in series [7] worked out at 60%.
Consider `O=c1[nH]c2ccccc2n2c(=O)c(O)nnc12`, for which the IC50 was determined as 27.8 nM in series [1] and 20 nM in series [2]. In the series with Raji [3], the inhibition entry was “Dose-dependent effect”. Besides, the Activity with Raji [4] was 100%; with Raji [5], 78.6%; with Raji [6] it was 47%; in the series on Raji [8], 14.2%. Further, the viability at 48 h, 1000 mol ratio/TPA in series [7] is 60%.
In the case of `CCOC(=O)Cn1c(=O)c(N/N=C/c2c(OC)cccc2OC)nc2ccccc21`, the IC50 in series [1] turned out to be 4.6 nM; in series [2], 4.1 nM. The inhibition result with Raji [3] is “Dose-dependent effect”. For the same molecule, the Activity in the series with Raji [4] stood at 100%; in the series with Raji [5], 75.6%; in the series on Raji [6] it was 45.7%; in the series with Raji [8] it was 13.5%. Moreover, the viability at 48 h, 1000 mol ratio/TPA in series [7] was 60%.
In the case of `O=C1CC(=O)N(c2nc3ccccc3[nH]c2=O)N1`, in the series on Raji [3], the inhibition entry is “Dose-dependent effect”. Also, the Activity in the series on Raji [4] came to 100%; in the series on Raji [5], 83.9%; in the series on Raji [6] it was 48%; in the series on Raji [8], 17.5%. Moreover, the viability at 48 h, 1000 mol ratio/TPA in series [7] came to 60%.
For the molecule `C=CCn1c(=O)c(N/N=C/c2c(OC)cccc2OC)nc2ccccc21`, the figures for the IC50 in series [1] and in series [2] were 4.15 nM and 3.5 nM, respectively. In the series on Raji [3], the inhibition entry is “Dose-dependent effect”. In addition, the Activity with Raji [4] turned out to be 100%; in the series with Raji [5], 73.5%; with Raji [6], 42%; in the series on Raji [8] it was 10.8%. Besides, the viability at 48 h, 1000 mol ratio/TPA in series [7] was determined as 60%.
`O=c1[nH]c2ccccc2nc1Cl`: the inhibition entry in the series with Raji [3] was “Dose-dependent effect”. The Activity worked out at 100% in the series with Raji [4], 80.2% in the series on Raji [5], 48.5% in the series on Raji [6] and 16.7% in the series with Raji [8]. In addition, the viability at 48 h, 1000 mol ratio/TPA in series [7] was 50%.

The term IC50 denotes the concentration needed to halve the response being measured.
